What was measured:
[1] = tested on: rat myocardial infarction (permanent coronary artery occlusion); assay: Rat MI 5 days, immunohistochemistry of peri-infarct zone; assay type: in vivo; conditions: 1 mg/kg, 5 days post-artery ligation
[2] = tested on: rat myocardial ischemia-reperfusion injury; assay: Rat ischemia-reperfusion study, 6 weeks; assay type: in vivo; conditions: 1 mg/kg, rat I/R
Method in brief: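 Male Sprague Dawley rats, 6-7 weeks old, underwent coronary ischemia-reperfusion and received test compound at 1 mg/kg for 6 weeks. Hearts were arrested in diastole, removed and mounted on a modified Langendorff apparatus. Passive LV pressure-volume relationships were recorded ex vivo.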

[3] = tested on: differentiated HL-60 cells; assay: Chemotaxis assay; assay type: cell-based, human
Method in brief: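 In vitro chemotaxis toward test compound was measured in differentiated HL-60 cells: parental, FPR1-deficient and FPR2 KO lines. EC50 came from a nonlinear concentration-response curve.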

human FPR2 = biological target: T1, human FPR2 (Homo sapiens, UniProt P25090); assay: BRET biosensor signaling, HEK293 cells expressing human FPR2; assay type: cell-based; conditions: Gαi1, Gαi2, Gαi3, GαoA, GαoB biosensors; FPR2 relative to FPR1
T1 sequence (P25090 1-351): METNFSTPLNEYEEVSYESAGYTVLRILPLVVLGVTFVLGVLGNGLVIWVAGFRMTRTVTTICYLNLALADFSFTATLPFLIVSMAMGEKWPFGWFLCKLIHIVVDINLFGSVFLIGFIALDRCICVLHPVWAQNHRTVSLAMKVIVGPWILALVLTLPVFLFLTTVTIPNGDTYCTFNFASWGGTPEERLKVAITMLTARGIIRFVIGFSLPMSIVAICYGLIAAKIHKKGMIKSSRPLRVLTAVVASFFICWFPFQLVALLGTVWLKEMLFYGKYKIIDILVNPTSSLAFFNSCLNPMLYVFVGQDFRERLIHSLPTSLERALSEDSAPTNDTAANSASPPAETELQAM
Method in brief: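 HEK293 cells transiently expressed human FPR1 or FPR2 with Gαi1, Gαi2, Gαi3, GαoA or GαoB BRET biosensors, and test compound was titrated. EC50 came from a nonlinear concentration-response curve fit. Selectivity ratio was FPR2 EC50/FPR1 EC50.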

human FPR1 = biological target: T2, human FPR1 (Homo sapiens, UniProt P21462); assay: BRET biosensor signaling, HEK293 cells expressing human FPR1; assay type: cell-based
T2 sequence (P21462 1-350): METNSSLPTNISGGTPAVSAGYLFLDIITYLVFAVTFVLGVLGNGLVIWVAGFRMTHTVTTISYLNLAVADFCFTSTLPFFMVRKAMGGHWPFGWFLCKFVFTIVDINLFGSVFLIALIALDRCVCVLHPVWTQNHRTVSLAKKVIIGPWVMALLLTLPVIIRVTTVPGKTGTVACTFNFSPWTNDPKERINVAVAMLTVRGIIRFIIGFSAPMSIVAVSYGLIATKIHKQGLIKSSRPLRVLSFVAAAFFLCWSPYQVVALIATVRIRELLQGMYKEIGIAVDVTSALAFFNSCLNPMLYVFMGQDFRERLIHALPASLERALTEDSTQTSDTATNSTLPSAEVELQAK

[4] = tested on: isolated human whole blood; assay: Human blood assay, cytokine and FPR2 mRNA expression; assay type: cell-based; conditions: for increase in IL-10 mRNA levels / increase in MCP-1 mRNA versus control: isolated human whole blood; for increase in IL-10 mRNA levels: average
[5] = tested on: mouse myocardial infarction (permanent LAD ligation); assay: Mouse MI early short-term treatment, histology and in situ hybridization; assay type: in vivo; conditions: 3 mg/kg, 3 days post MI
Method in brief: (§1)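 Male C57BL/6 mice, 10-12 weeks old, had the LAD permanently occluded by suture under ketamine/xylazine anesthesia and isoflurane ventilation. Test compound, 3 mg/kg, was given by oral gavage once daily, starting 24 hours post MI. Hearts were analyzed about 3 days after occlusion.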

[6] = tested on: isolated human neutrophils; assay: Apoptosis assay of isolated human neutrophils activated with SAA; assay type: cell-based; conditions: co-incubation with BMS-986235 and SAA, relative to SAA-only treatment
[7] = tested on: mouse myocardial infarction (permanent LAD ligation); assay: Mouse MI early short-term treatment, cardiac flow cytometry; assay type: in vivo; conditions: 3 mg/kg, 3 days post MI, mouse heart
Method in brief: as §1

[8] = tested on: rat myocardial infarction (permanent coronary artery occlusion); assay: Rat MI permanent coronary artery occlusion, 6 weeks; assay type: in vivo; conditions: 1 mg/kg once per day
Method in brief: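 Male Sprague Dawley rats, 6-7 weeks old, had permanent coronary artery occlusion by suture under ketamine/xylazine and isoflurane anesthesia. They received test compound at 1 mg/kg once daily for 6 weeks. LV volumes were measured by echocardiography. Terminally, under isoflurane, a 2.5-F conductance catheter was placed in the LV via right carotid cutdown, with parallel-conductance correction.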

[9] = tested on: noninfarcted rats challenged with LPS; assay: Acute LPS challenge in rat, IL-10; assay type: in vivo; conditions: 1 mg/kg
Method in brief: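 Adult male Sprague Dawley rats, 6-7 weeks old, without infarction, were dosed with test compound at 1 mg/kg and challenged with LPS. The read-out was IL-10 induction. Blood compound levels were taken 1.5 to 3 hours after dosing.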

[10] = tested on: BioGel-elicited peritoneal macrophages; assay: Zymosan phagocytosis assay; assay type: cell-based, mouse
[11] = tested on: mouse permanent coronary artery occlusion model; assay: Mouse MI 28-day treatment, survival and histomorphometry; assay type: in vivo
HL-60 cells = assay: Oxidative burst assay; assay type: cell-based, human

## COc1cc(F)c([C@@H]2CNC(=O)[C@H]2NC(=O)Nc2ccccc2)c(F)c1 [BMS-986235, 1-((3S,4R)-4-(2,6-difluoro-4-methoxyphenyl)-2-oxopyrrolidin-3-yl)-3-phenylurea]
[1]
  myocardial CD206 levels at peri-infarct zone versus vehicle: relative increases
  myocardial IL-10 levels at peri-infarct zone versus vehicle: relative increases
[2]
  ex vivo LV pressure-volume curve vs vehicle: left shifted
  reduction of LV volume at end-diastole: 26%
  reduction of LV volume at end-systole: 42%
  transmural thickness of the infarct wall relative to vehicle: without altering
  viable myocardium at the distal end of the MI: trend toward increased
[2]; Mid MI region
  % Viable Myocardium across infarct wall, increase vs vehicle: 31%
[2]; Proximal MI region
  % Viable Myocardium across infarct wall, increase vs vehicle: 31%
[3]; HL-60 FPR1 KO, bell-shaped response
  concentrations at which chemotaxis attenuation was observed: > 120 nM
[3]; HL-60 FPR2 KO line
  enhancement in chemotaxis: no enhancement
Human FPR2
  selectivity ratios (FPR2 EC50/FPR1 EC50): 164- to 614 fold
Human FPR1
  BRET signal for Gα12 and Gα13: minimal to no increase
[4]; 0.1 μM
  increase in IL-10 mRNA levels: 3 fold
[4]; 1 μM
  increase in MCP-1 mRNA versus control: 28 fold
[4]; 10 μM
  increase in MCP-1 mRNA versus control: 54 fold
  increase in IL-10 mRNA levels: 6 fold
[4]; any concentration (0.01-10 µM)
  induction of FPR2 mRNA: no significant induction
  induction of IL-6 mRNA: no significant induction
  induction of IL-8 mRNA: no significant induction
  induction of TNFα mRNA: no significant induction
[5]
  arginase-1 mRNA within peri-infarct border zone, fold vs vehicle: +6.4 fold
[6]
  reduction of percentage of viable neutrophils: 12%
[7]
  number of total macrophages relative to vehicle: unchanged
[8]
  Infarct Wall Thickness, change vs vehicle: +38%
  LV End Diastolic Volume (echocardiography), change vs vehicle: -26%
  LV End Systolic Volume (echocardiography), change vs vehicle: -29%
  Scar Area, change vs vehicle: -26%
[9]
  IL-10 induction: efficacious dose
[10]; FPR2 KO-derived peritoneal macrophages
  phagocytosis response above control macrophages: minimal response
[10]; WT-derived peritoneal macrophages
  Ymax zymosan phagocytosis: ~100%
[11]; 3 mg/kg once a day oral
  mortality over the 4 week study: significant reduction
[11]; 3 mg/kg, 4 weeks of treatment
  reduction of infarct scar size relative to vehicle: ~55%
HL-60 cells; HL-60 FPR1 KO line
  Ymax oxidative burst: 38%
HL-60 cells; HL-60 FPR2 KO line
  oxidative burst activity: abolished
HL-60 cells; HL-60 cells expressing both receptors
  Ymax oxidative burst: 97%
HL-60 cells; Homo sapiens, HL-60, read-out: EC50 oxidative burst
  EC50: 130 nM

Reference: article PMC8385569 (JACC: Basic to Translational Science, 2021)
